Measurements as given in ChEMBL document CHEMBL2040828 (J Med Chem, 2012).
Activity calls are given as the source filed them. The calls are words filed in the database; no cut-off is given here.

tested on: not listed separately; assay: Irreversible inhibition of hepatitis C virus NS5B polymerase; set-up: species or system Hepacivirus hominis; settings: not given

Row | IC50 | Compound
1 | 3 nM | Cc1ccc2c(c1)c(-c1ccc[nH]c1=O)c(C(=O)O)n2Cc1cc([N+](=O)[O-])ccc1F
2 | 3 nM | CCc1ccc2c(c1)c(-c1ccc[nH]c1=O)c(C(=O)NS(=O)(=O)C1CC1)n2Cc1cc(S(C)(=O)=O)c(C#N)cc1F
3 | 6 nM | CC(C)(C)c1ccc2c(c1)c(-c1ccc[nH]c1=O)c(C(=O)NS(=O)(=O)C1CC1)n2Cc1cc([N+](=O)[O-])ccc1F
4 | 4 nM | CCc1ccc2c(c1)c(-c1ccc[nH]c1=O)c(C(=O)NS(=O)(=O)C1CC1)n2Cc1cc([N+](=O)[O-])ccc1F
5 | 6 nM | Cc1ccc2c(c1)c(-c1ccc[nH]c1=O)c(C(=O)NS(C)(=O)=O)n2Cc1cc([N+](=O)[O-])ccc1F
6 | 3 nM | Cc1ccc2c(c1)c(-c1ccc[nH]c1=O)c(C(=O)NS(=O)(=O)C1CC1)n2Cc1cc(S(C)(=O)=O)cc(C#N)c1F
7 | 6 nM | Cc1ccc2c(c1)c(-c1ccc[nH]c1=O)c(C(=O)NS(=O)(=O)C1CC1)n2Cc1ccnc(N)c1
8 | 9 nM | Cc1ccc2c(c1)c(-c1ccc[nH]c1=O)c(C(=O)NS(=O)(=O)C1CC1)n2Cc1cc(C#N)ccc1F
9 | 4 nM | Cc1ccc2c(c1)c(-c1ccc[nH]c1=O)c(C(=O)NS(=O)(=O)C1CC1)n2Cc1cc(C(N)=O)ccc1F
10 | 6 nM | Cc1ccc2c(c1)c(-c1ccc[nH]c1=O)c(C(=O)NS(=O)(=O)C1CC1)n2Cc1cc([N+](=O)[O-])ccc1F
11 | 4 nM | Cc1ccc2c(c1)c(-c1ccc[nH]c1=O)c(C(=O)NS(=O)(=O)C(C)C)n2Cc1cc([N+](=O)[O-])ccc1F
12 | 4 nM | Cc1ccc2c(c1)c(-c1ccc[nH]c1=O)c(C(=O)NS(=O)(=O)C1CC1)n2Cc1cccc(C)c1F
13 | 4 nM | O=C(NS(=O)(=O)C1CC1)c1c(-c2ccc[nH]c2=O)c2cc(C(F)(F)F)ccc2n1Cc1cc([N+](=O)[O-])ccc1F
14 | 6 nM | Cc1ccc2c(c1)c(-c1ccc[nH]c1=O)c(C(=O)NS(=O)(=O)C1CC1)n2Cc1cc(F)ccc1F
15 | 14 nM | Cc1ccc2c(c1)c(-c1ccc[nH]c1=O)c(C(=O)NS(=O)(=O)C1CC1)n2Cc1c(F)c(F)cc(C(N)=O)c1F
16 | 5 nM | Cc1ccc2c(c1)c(-c1ccc[nH]c1=O)c(C(=O)NS(=O)(=O)N(C)C)n2Cc1cc([N+](=O)[O-])ccc1F
17 | 13 nM | Cc1ccc2c(c1)c(-c1ccc(C)[nH]c1=O)c(C(=O)O)n2Cc1cc([N+](=O)[O-])ccc1F

tested on: Hepatitis C virus; assay: Antiviral activity against HCV by cell based replicon assay; format: functional, organism-based, Hepacivirus hominis; settings: not given

Row | EC50 | Compound
18 | 1 nM | Cc1ccc2c(c1)c(-c1ccc[nH]c1=O)c(C(=O)O)n2Cc1cc([N+](=O)[O-])ccc1F
19 | 3 nM | CCc1ccc2c(c1)c(-c1ccc[nH]c1=O)c(C(=O)NS(=O)(=O)C1CC1)n2Cc1cc(S(C)(=O)=O)c(C#N)cc1F
20 | 10 nM | CC(C)(C)c1ccc2c(c1)c(-c1ccc[nH]c1=O)c(C(=O)NS(=O)(=O)C1CC1)n2Cc1cc([N+](=O)[O-])ccc1F
21 | 1 nM | CCc1ccc2c(c1)c(-c1ccc[nH]c1=O)c(C(=O)NS(=O)(=O)C1CC1)n2Cc1cc([N+](=O)[O-])ccc1F
22 | 1 nM | Cc1ccc2c(c1)c(-c1ccc[nH]c1=O)c(C(=O)NS(C)(=O)=O)n2Cc1cc([N+](=O)[O-])ccc1F
23 | 5 nM | Cc1ccc2c(c1)c(-c1ccc[nH]c1=O)c(C(=O)NS(=O)(=O)C1CC1)n2Cc1cc(S(C)(=O)=O)cc(C#N)c1F
24 | 500 nM | Cc1ccc2c(c1)c(-c1ccc[nH]c1=O)c(C(=O)NS(=O)(=O)C1CC1)n2Cc1ccnc(N)c1
25 | 220 nM | Cc1ccc2c(c1)c(-c1ccc[nH]c1=O)c(C(=O)NS(=O)(=O)C1CC1)n2Cc1cc(C#N)ccc1F
26 | 140 nM | Cc1ccc2c(c1)c(-c1ccc[nH]c1=O)c(C(=O)NS(=O)(=O)C1CC1)n2Cc1cc(C(N)=O)ccc1F
27 | 1 nM | Cc1ccc2c(c1)c(-c1ccc[nH]c1=O)c(C(=O)NS(=O)(=O)C1CC1)n2Cc1cc([N+](=O)[O-])ccc1F
28 | 3 nM | Cc1ccc2c(c1)c(-c1ccc[nH]c1=O)c(C(=O)NS(=O)(=O)C(C)C)n2Cc1cc([N+](=O)[O-])ccc1F
29 | 380 nM | Cc1ccc2c(c1)c(-c1ccc[nH]c1=O)c(C(=O)NS(=O)(=O)C1CC1)n2Cc1cccc(C)c1F
30 | 2 nM | O=C(NS(=O)(=O)C1CC1)c1c(-c2ccc[nH]c2=O)c2cc(C(F)(F)F)ccc2n1Cc1cc([N+](=O)[O-])ccc1F
31 | 3300 nM | Cc1ccc2c(c1)c(-c1ccc[nH]c1=O)c(C(=O)NS(=O)(=O)C1CC1)n2Cc1c(F)c(F)cc(C(N)=O)c1F
32 | 0.5 nM | Cc1ccc2c(c1)c(-c1ccc[nH]c1=O)c(C(=O)NS(=O)(=O)N(C)C)n2Cc1cc([N+](=O)[O-])ccc1F
33 | 30 nM | Cc1ccc2c(c1)c(-c1ccc(C)[nH]c1=O)c(C(=O)O)n2Cc1cc([N+](=O)[O-])ccc1F

tested on: not listed separately; assay: AUC in rat at 10 mg/kg, po; format: ADME, organism-based; set-up: dose 10 mg/kg, route oral; settings: plasma
Summary of the method: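 Single-dose pharmacokinetics: rats were dosed at 10 mg/kg, and monkeys and dogs at 3 mg/kg. Oral AUC, clearance, half-life and bioavailability were determined. All doses were given in 0.4% MC vehicle.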

Row | AUC | Compound
34 | 0.14 µM·h | Cc1ccc2c(c1)c(-c1ccc[nH]c1=O)c(C(=O)O)n2Cc1cc([N+](=O)[O-])ccc1F
35 | 0.17 µM·h | CCc1ccc2c(c1)c(-c1ccc[nH]c1=O)c(C(=O)NS(=O)(=O)C1CC1)n2Cc1cc([N+](=O)[O-])ccc1F
36 | 0.19 µM·h | Cc1ccc2c(c1)c(-c1ccc[nH]c1=O)c(C(=O)NS(C)(=O)=O)n2Cc1cc([N+](=O)[O-])ccc1F
37 | 0.01 µM·h | Cc1ccc2c(c1)c(-c1ccc[nH]c1=O)c(C(=O)NS(=O)(=O)C1CC1)n2Cc1cc([N+](=O)[O-])ccc1F

target: T1, Lupus La protein (Homo sapiens, UniProt P05455); assay: Binding affinity to human La antigen by NMR based ALARM assay; format: ADME; settings: not given
T1 sequence (P05455 whole entry): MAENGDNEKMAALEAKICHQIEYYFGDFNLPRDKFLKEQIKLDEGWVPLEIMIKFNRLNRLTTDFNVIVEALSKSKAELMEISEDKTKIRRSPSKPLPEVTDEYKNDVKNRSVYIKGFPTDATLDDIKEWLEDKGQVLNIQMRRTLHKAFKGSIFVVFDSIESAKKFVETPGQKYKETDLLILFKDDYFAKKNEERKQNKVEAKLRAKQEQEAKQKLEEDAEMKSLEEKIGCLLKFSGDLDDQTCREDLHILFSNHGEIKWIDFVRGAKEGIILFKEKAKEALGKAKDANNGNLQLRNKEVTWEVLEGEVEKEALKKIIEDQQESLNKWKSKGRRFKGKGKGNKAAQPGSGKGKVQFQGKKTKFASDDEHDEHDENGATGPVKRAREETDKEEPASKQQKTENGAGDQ
Summary of the method: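 NMR-based ALARM assay. The compound was incubated with human La antigen, and NMR was used to monitor reaction with the antigen's reactive thiols.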

Row | Activity | Compound
38 | Not Active | CCc1ccc2c(c1)c(-c1ccc[nH]c1=O)c(C(=O)NS(=O)(=O)C1CC1)n2Cc1cc([N+](=O)[O-])ccc1F

tested on: Hepacivirus hominis; assay: Binding affinity to hepatitis C virus NS5B polymerase assessed as covalent bonding with cysteine-366 residue by mass spectroscopy analysis; settings: not given

Row | Activity | Compound
39 | Active | Cc1ccc2c(c1)c(-c1ccc[nH]c1=O)c(C(=O)NS(C)(=O)=O)n2Cc1cc([N+](=O)[O-])ccc1F

tested on: Salmonella typhimurium; assay: Mutagenic activity in Salmonella typhimurium by mini-AMES test in presence of S9 fraction; format: toxicity, organism-based; settings: salmonella enterica subsp. enterica serovar typhimurium

Row | Compound | Activity
40 | CCc1ccc2c(c1)c(-c1ccc[nH]c1=O)c(C(=O)NS(=O)(=O)C1CC1)n2Cc1cc([N+](=O)[O-])ccc1F | Non-toxic

tested on: Salmonella typhimurium; assay: Mutagenic activity in Salmonella typhimurium by mini-AMES test in absence of S9 fraction; format: toxicity, organism-based; settings: salmonella enterica subsp. enterica serovar typhimurium

Row | Compound | Activity
41 | CCc1ccc2c(c1)c(-c1ccc[nH]c1=O)c(C(=O)NS(=O)(=O)C1CC1)n2Cc1cc([N+](=O)[O-])ccc1F | Non-toxic

tested on: not listed separately; assay: Mutagenic activity in micronuclei assessed as induction of chromosomal damage; settings: not given

Row | Compound | Activity
42 | CCc1ccc2c(c1)c(-c1ccc[nH]c1=O)c(C(=O)NS(=O)(=O)C1CC1)n2Cc1cc([N+](=O)[O-])ccc1F | Non-toxic
